The record followed here is ChEMBL document CHEMBL2093137, “WHO-TDR NTD Screening”.

Values after ≈ are worked out from the molar mass of the structure shown.

Series [1] is described as follows: WHO-TDR: Cytotoxicity. It is filed as toxicity, cell-based. The conditions noted are these: human, MRC5 cells.
Series [2] has as its system Onchocerca ochengi. In words: WHO-TDR: Onchocerciasis. Further details: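 at 12.5 µM on microfilariae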. The class given is functional. The procedure, abridged: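 Percent inhibition and IC50 describe activity against microfilariae of Onchocerca ochengi or Onchocerca lienalis, used as animal-pathogen substitutes for the human parasite. The compounds tested made up a 10,000-member diverse library from Life Chemicals.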

Series [3] deals with Leishmania infantum. Nature of the series: WHO-TDR: Leishmaniasis. It is filed as functional, organism-based, Mus musculus. The settings on record: Macrophage. In outline: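 Intracellular amastigotes of Leishmania infantum MHOM/MA(BE)/67, hosted in murine peritoneal macrophages, were exposed to compounds from a 10,000-member diverse library supplied by Life Chemicals. The library had been filtered for drug-likeness and reactive groups. The reported IC50 expresses antiparasitic potency.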

Series [4] has as its system Plasmodium falciparum K1. In words: WHO-TDR: Malaria. It is filed as functional, organism-based, Homo sapiens. The conditions noted are these: Erythrocyte. In outline: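 Previously published standard procedures, including a reference drug as positive control, were used to screen whole Plasmodium falciparum K1 parasites inside human red blood cells. IC50 is the measure of antiplasmodial potency. The compounds were a 10,000-member diverse Life Chemicals library.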

Series [5] has as its system Brugia malayi. In words: WHO-TDR: Lymphatic Filariasis. Also noted: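 tested at 10 µM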. The class given is functional. In outline:
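The screening set was a 10,000-compound diverse library from Life Chemicals, filtered for drug-likeness and for reactive groups. It was run against Brugia malayi microfilariae as whole organisms, using previously published standard procedures. Reference drugs acted as positive controls, and activity is reported both as percent inhibition and as IC50.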

The subject of series [6] is Trypanosoma cruzi. In words: WHO-TDR: Chagas disease. The class given is functional, organism-based, Homo sapiens. The settings on record: MRC5. The procedure, abridged: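 Following previously published standard procedures, with a reference drug as positive control, a whole-organism assay was run on Trypanosoma cruzi Tulahuen CL2 beta-galactosidase strain amastigotes inside MRC-5SV2 human lung fibroblast host cells. The 10,000 compounds tested formed a diverse Life Chemicals library filtered for drug-likeness and reactive groups. Results are expressed as IC50 for antiparasitic potency.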

For series [7], the system named is Trypanosoma brucei brucei. In words: WHO-TDR: Human African Trypanosomiasis (HAT). The class given is functional, organism-based. The conditions noted are these: Squib-427. The procedure, abridged: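 In this whole-organism screen, the target was the bloodstream form of Trypanosoma brucei, strain Squib 427. A diverse set of 10,000 compounds from Life Chemicals, previously filtered for drug-likeness and reactive groups, was assayed by standard published procedures using reference drugs as positive controls. Each value is an IC50 for antiparasitic potency.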

Series [8] concerns Schistosoma mansoni. Nature of the series: WHO-TDR: Schistosomiasis. Also noted: concentration or dose not given beside the values. It is filed as functional. The procedure, abridged:
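Percent inhibition and IC50 describe activity against whole Schistosoma mansoni worms of the Puerto Rican strain, tested as larvae and/or adults. The compounds screened were a diverse set of 10,000 from Life Chemicals, filtered for drug-likeness and reactive groups. Testing followed previously published standard procedures, with a reference drug as positive control.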

Take `Cc1ccnc(Nc2ccc(N3CCN(C(=O)c4ccc(F)cc4)CC3)nn2)c1`: the IC50 – broadly, the concentration at which inhibition is half-maximal – is greater than 11.8 µg/mL in series [1]; 0.381 µg/mL (≈ 0.971 µM) in series [3]; greater than 11.8 µg/mL in series [4]; greater than 11.8 µg/mL in series [6]; greater than 11.8 µg/mL in series [7]. For the same molecule, the “% Inhibition” value in series [2], in series [5] and in series [8] was 0% throughout.
On to `O=C(Nc1nnc(Cc2cccs2)o1)c1cc(Cl)sc1Cl`, for which the IC50 in series [1] was 0.967 µg/mL (≈ 2.68 µM); in series [3], greater than 10.8 µg/mL; in series [4], greater than 10.8 µg/mL; in series [6] it was 0.632 µg/mL (≈ 1.75 µM); in series [7], 0.342 µg/mL (≈ 0.949 µM). For the same molecule, the “% Inhibition” value in series [2], in series [5] and in series [8] was 0% in each case.
As to `O=C(NCCNc1ccc(Nc2ccccn2)nn1)c1ccc(F)cc1`, the IC50 is greater than 10.6 µg/mL in series [1]; greater than 10.6 µg/mL in series [3]; 4.32 µg/mL (≈ 12.3 µM) in series [4]; greater than 10.6 µg/mL in series [6]; greater than 10.6 µg/mL in series [7]. Moreover, the % Inhibition (as a rule, the change of the read-out against control, counted positive when it falls) in series [2] was 100%; in series [5] it was 0%; in series [8] it was 0%.
For the molecule `COc1ccc(-c2ccc(=O)n(CCCNC(=O)Cc3ccc(F)cc3)n2)cc1`, the IC50 in series [1] was 11.3 µg/mL (≈ 28.7 µM); in series [3], greater than 11.9 µg/mL; in series [4] it was greater than 11.9 µg/mL; in series [6], greater than 11.9 µg/mL; in series [7] it was greater than 11.9 µg/mL. Also, the “% Inhibition” value in series [2] is reported as 100%; in series [5], 0%; in series [8], 0%.
On to `O=C(COc1ccc(Cl)cc1)NCCCn1nc(-c2ccc(F)cc2)ccc1=O`, for which the IC50 in series [1], in series [3], in series [4], in series [6] and in series [7] was greater than 12.5 µg/mL throughout. Further, the “% Inhibition” value was determined as 100% in series [2], 0% in series [5] and 16.7% in series [8].
Take `COc1cccc(C(=O)N2CCN(c3ccc(-c4ccccn4)nn3)CC2)c1OC`: the IC50 came to 5.68 µg/mL (≈ 14 µM) in series [1]; 1.81 µg/mL (≈ 4.46 µM) in series [3]; 0.548 µg/mL (≈ 1.35 µM) in series [4]; 0.421 µg/mL (≈ 1.04 µM) in series [6]; 3.85 µg/mL (≈ 9.49 µM) in series [7]. Further, the “% Inhibition” value in series [2] is on record as 100%; in series [5], 33.33%; in series [8], 33.3%.
With `Cc1ccc(S(=O)(=O)NCC(c2cccc3ccccc23)N2CCOCC2)cc1C` (stereo unspecified), the IC50 in series [1] was greater than 12.7 µg/mL; in series [3], greater than 12.7 µg/mL; in series [4], 8.79 µg/mL (≈ 20.7 µM); in series [6], 4.18 µg/mL (≈ 9.85 µM); in series [7] it was 4.12 µg/mL (≈ 9.71 µM). Further, the entries for the “% Inhibition” value in series [2], in series [5] and in series [8] were 100%, 25% and 0%, respectively.
Regarding `COc1ccc(OC)c(Nc2c(C#N)cnc3ccc(Cl)cc23)c1`, the IC50 in series [1] was 1.08 µg/mL (≈ 3.18 µM); in series [3] it was 0.365 µg/mL (≈ 1.07 µM); in series [4] it was greater than 11.3 µg/mL; in series [6], 3.08 µg/mL (≈ 9.07 µM); in series [7] it was greater than 11.3 µg/mL. Also, the entries for the “% Inhibition” value in series [2], in series [5] and in series [8] were 0%, 20% and 0%, respectively.
On to `CC1CCc2[nH]nc(-c3nc(-c4ccc(Cl)cc4)no3)c2C1` (stereo unspecified), for which the IC50 in series [1] was greater than 9.44 µg/mL; in series [3], greater than 9.44 µg/mL; in series [4], greater than 9.44 µg/mL; in series [6] it was 5.55 µg/mL (≈ 17.6 µM); in series [7] it was greater than 9.44 µg/mL. The “% Inhibition” value came to 100% in series [2], 0% in series [5] and 0% in series [8].
Take `O=C(Cc1csc(NC(=O)c2ccc[nH]c2=O)n1)Nc1ccc2c(c1)OCCO2`: the IC50 in series [1], in series [3], in series [4], in series [6] and in series [7] was greater than 12.4 µg/mL each time. The “% Inhibition” value in series [2] is given as 0%; in series [5], 20%; in series [8], 100%.
Take `COc1ccc(C)cc1S(=O)(=O)NCCNc1ccc(Nc2cccc(C)n2)nn1`: the IC50 in series [1] was greater than 12.9 µg/mL; in series [3], greater than 12.9 µg/mL; in series [4] it was 3.4 µg/mL (≈ 7.95 µM); in series [6] it was greater than 12.9 µg/mL; in series [7], 5.42 µg/mL (≈ 12.7 µM). The “% Inhibition” value turned out to be 100% in series [2], 0% in series [5] and 0% in series [8].
For `Cn1ccnc1N1CCN(CC(=O)Nc2ccc(OC(F)(F)F)cc2)CC1`, the IC50 is greater than 11.5 µg/mL in series [1]; 0.372 µg/mL (≈ 0.97 µM) in series [3]; greater than 11.5 µg/mL in series [4]; greater than 11.5 µg/mL in series [6]; 5.13 µg/mL (≈ 13.4 µM) in series [7]. For the same molecule, the “% Inhibition” value in series [2] is 50%; in series [5], 0%; in series [8] it was 0%.
With `O=C(NCCOc1ccc(-c2ccc(F)cc2)nn1)c1cccc(C(F)(F)F)c1`, the half-maximal inhibitory concentration (IC50) in series [1], in series [3], in series [4], in series [6] and in series [7] was greater than 12.2 µg/mL in each case. Also, the “% Inhibition” value in series [2] is 100%; in series [5] it was 25%; in series [8], 0%.
With `Cc1ccnc(Nc2ccc(NCCNC(=O)c3ccc(F)cc3Cl)nn2)c1`, the IC50 in series [1] is greater than 12 µg/mL; in series [3] it was greater than 12 µg/mL; in series [4], 5.9 µg/mL (≈ 14.7 µM); in series [6], greater than 12 µg/mL; in series [7], 4.09 µg/mL (≈ 10.2 µM). Besides, the “% Inhibition” value in series [2] came out at 100%; in series [5], 25%; in series [8], 0%.
In the case of `O=C(Cc1csc(NC(=O)c2ccc[nH]c2=O)n1)Nc1ccc(Cl)cc1`, the IC50 in series [1] was greater than 11.7 µg/mL; in series [3] it was 0.378 µg/mL (≈ 0.972 µM); in series [4] it was greater than 11.7 µg/mL; in series [6], greater than 11.7 µg/mL; in series [7], greater than 11.7 µg/mL. Also, the “% Inhibition” value in series [2] is recorded as 0%; in series [5], 20%; in series [8], 0%.
In the case of `O=C(c1ccc2c(c1)OCCO2)N(CCCn1ccnc1)c1nc2c(F)cccc2s1`, the IC50 was 6.23 µg/mL (≈ 14.2 µM) in series [1]; greater than 14.2 µg/mL in series [3]; 1.35 µg/mL (≈ 3.08 µM) in series [4]; 3.6 µg/mL (≈ 8.22 µM) in series [6]; 4.56 µg/mL (≈ 10.4 µM) in series [7]. The “% Inhibition” value is 100% in series [2], 0% in series [5] and 0% in series [8].
Regarding `COc1ccc(CC(=O)N2CCN(c3nccn3-c3cccc(Cl)c3)CC2)cc1OC`, the IC50 in series [1] was greater than 14.3 µg/mL; in series [3] it was 0.464 µg/mL (≈ 1.05 µM); in series [4], greater than 14.3 µg/mL; in series [6], greater than 14.3 µg/mL; in series [7], greater than 14.3 µg/mL. The “% Inhibition” value in series [2] was 0%; in series [5], 0%; in series [8], 16.7%.
On to `Cc1ccc(S(=O)(=O)N2CCC(C(=O)Nc3c(C(N)=O)oc4ccccc34)CC2)cc1`, for which the IC50 in series [1], in series [3], in series [4], in series [6] and in series [7] was greater than 13.2 µg/mL throughout. Moreover, the “% Inhibition” value in series [2] is reported as 100%; in series [5], 0%; in series [8], 0%.
Turning to `CC1Cc2ccccc2N1C(=O)Cc1csc(NC(=O)c2ccc[nH]c2=O)n1` (stereo unspecified), the IC50 in series [1], in series [3], in series [4], in series [6] and in series [7] was greater than 11.8 µg/mL in each case. Besides, the “% Inhibition” value came to 50% in series [2], 20% in series [5] and 100% in series [8].
For the molecule `CSc1cccc2sc(N3CCN(C(=O)c4ccccc4)CC3)nc12`, the IC50 is greater than 11.1 µg/mL in series [1]; greater than 11.1 µg/mL in series [3]; greater than 11.1 µg/mL in series [4]; 4.19 µg/mL (≈ 11.3 µM) in series [6]; greater than 11.1 µg/mL in series [7]. Besides, the entries for the “% Inhibition” value in series [2], in series [5] and in series [8] were 100%, 0% and 0%, respectively.
Consider `COc1cc(C(=O)Nc2ccc3c(c2)N(C(=O)c2ccco2)CC3)cc(OC)c1OC`, for which the IC50 in series [1] was 2.08 µg/mL (≈ 4.91 µM); in series [3], greater than 12.7 µg/mL; in series [4] it was 11.5 µg/mL (≈ 27.1 µM); in series [6], greater than 12.7 µg/mL; in series [7], greater than 12.7 µg/mL. Further, the “% Inhibition” value in series [2] was 100%; in series [5], 0%; in series [8], 16.7%.
As for `O=C(Nc1ccc2c(c1)N(C(=O)c1cccs1)CC2)c1cc2ccccc2oc1=O`, the IC50 in series [1] was greater than 12.5 µg/mL; in series [3], 0.404 µg/mL (≈ 0.97 µM); in series [4], greater than 12.5 µg/mL; in series [6], greater than 12.5 µg/mL; in series [7], greater than 12.5 µg/mL. Further, the “% Inhibition” value worked out at 0% in series [2], 0% in series [5] and 16.7% in series [8].
